Published values of several laboratories.
Protocols differ between the studies behind these lines.
CDK6 with cyclin D3: Cyclin-dependent kinase 6, with cyclin D3 (CDK6, Homo sapiens, UniProt Q00534)
CDK6: Cyclin-dependent kinase 6 (CDK6, Homo sapiens, UniProt Q00534)
CDK6 with cyclin D1: Cyclin-dependent kinase 6, with cyclin D1 (CDK6, Homo sapiens, UniProt Q00534)

| Structure (SMILES) | target | assay | setting | quantity | value |
| --- | --- | --- | --- | --- | --- |
| CNC(=O)c1cc(Oc2ccc(NC(=O)Nc3ccc(Cl)c(C(F)(F)F)c3)cc2)ccn1 | CDK6 with cyclin D3 | enzyme activity, inhibitor | 10 µM | inhibition | -5% |
| Cc1cc(NC(=O)c2cccc3cc(-c4cccc5[nH]nc(N)c45)ccc23)ccc1F | CDK6 with cyclin D3 | enzyme activity, inhibitor | 0.1 µM | activity vs control | 94% |
| CCN(CC)c1ccc(C2=NNC(=O)CC2C)cc1[N+](=O)[O-] (centres unmarked) | CDK6 with cyclin D3 | enzyme activity, inhibitor | 10 µM | remaining activity | 90% |
| Cn1cnc(Br)c1C1=CN(c2ncnc3[nH]cnc23)CCS1 | CDK6 | enzyme activity, inhibitor, radiometric | 2 µM | inhibition | 40.4% |
| O=C1NC(=O)c2cc(Nc3ccc(F)cc3)c(Nc3ccc(F)cc3)cc21 | CDK6 with cyclin D1 | cell-free assay | 0.5 µM | remaining signal | 99% |
| Cc1ccc(Nc2nccc(N(C)c3ccc4c(C)n(C)nc4c3)n2)cc1S(N)(=O)=O | CDK6 with cyclin D3 | enzyme activity, inhibitor | 0.3 µM | inhibition | -7% |
| CCCS(=O)(=O)Nc1ccc(F)c(C(=O)c2c[nH]c3ncc(-c4ccc(Cl)cc4)cc23)c1F | CDK6 with cyclin D3 | enzyme activity, inhibitor | 1 µM | inhibition | < 10% |
| CCN(CC)CCNC(=O)c1c(C)[nH]c(/C=C2\C(=O)Nc3ccc(F)cc32)c1C | CDK6 with cyclin D3 | enzyme activity, inhibitor | 10 µM | inhibition | 73% |
| Cc1ccc(NC(=O)c2ccc(C)c(C(F)(F)F)c2)cc1C#Cc1nn(C2CCC(O)CC2)c2ncnc(N)c12 (centres unmarked) | CDK6 with cyclin D3 | cell-free assay | 10 µM | remaining signal | 120% |
| CC(C)(O)[C@H]1CC[C@H](Nc2ccc3ncc(-c4cccc(C(F)(F)F)c4)n3n2)CC1 | CDK6 with cyclin D3 | enzyme activity, inhibitor | 1 µM | remaining activity | 96.4% |
| Nc1nc(Nc2ccc(S(N)(=O)=O)cc2)sc1C(=O)c1ccccc1[N+](=O)[O-] | CDK6 | enzyme activity, inhibitor | 0.1 µM | inhibition | 85% |
| N#CCCc1ccc2c(c1)-c1[nH]c3ccc([N+](=O)[O-])cc3c1CC(=O)N2 | CDK6 with cyclin D3 | cell-free assay | 0.5 µM | remaining signal | 26% |
| O=C(Nc1cnn(-c2csc(C(=O)NC3COC3)c2)c1)Nc1c(F)cccc1Cl | CDK6 with cyclin D1 | enzyme activity, inhibitor | 5 µM | remaining activity | 105% |
| CC(C)(C)c1nc2c(s1)c1nc(N)ncc1c1ccc(NS(=O)(=O)c3c(F)cccc3F)c(F)c12 | CDK6 with cyclin D3 | enzyme activity, inhibitor, radiometric | 1 µM | remaining activity | 97% |
| O=C1Nc2ccc(Cl)cc2C1=Cc1cc(Cl)c(O)c(Cl)c1 | CDK6 with cyclin D1 | cell-free assay | 0.5 µM | remaining signal | 97% |
| O=C(Nc1cnn(-c2csc(C(=O)NC3COC3)c2)c1)Nc1ccccc1Cl | CDK6 with cyclin D1 | enzyme activity, inhibitor | 5 µM | remaining activity | 95.4% |
| CC(C)(C)c1nc(-c2cccc(NS(=O)(=O)c3c(F)cccc3F)c2F)c(-c2ccnc(N)n2)s1 | CDK6 with cyclin D1 | enzyme activity, inhibitor, radiometric | 1 µM | remaining activity | 104% |
